Measurements taken from ChEMBL document CHEMBL1129975, “Depsides and depsidones as inhibitors of HIV-1 integrase: discovery of novel inhibitors through 3D database searching” (J Med Chem, 1997).

Legend:
[1] = biological target: T1, Human immunodeficiency virus type 1 integrase (Human immunodeficiency virus 1, UniProt Q7ZJM1); assay: Inhibitory concentration of compound against strand transfer of HIV-1 integrase in experiment 1&2
Outline: (§1)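 Purified recombinant HIV-1 integrase (200 nM final) preincubated with inhibitor for 30 min at 30 °C. Buffer: 25 mM MOPS pH 7.2, 7.5 mM MnCl2, 50 mM NaCl, 10% DMSO, 10% glycerol, 0.1 mg/mL BSA. Then 20 nM 5′-32P-labelled 21-mer blunt-end U5 LTR duplex was added for 1 h. Products were resolved on a denaturing 20% polyacrylamide/urea gel. IC50 was read from a percent-inhibition versus concentration plot.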

[2] = biological target: T1, Human immunodeficiency virus type 1 integrase; assay: Inhibitory concentration of compound against 3'-processing of HIV-1 integrase in experiment 1&2; outline: as §1
[3] = biological target: T1, Human immunodeficiency virus type 1 integrase; assay: Inhibitory concentration of compound against 3'-processing of HIV-1 integrase in experiment 2
[4] = biological target: T1, Human immunodeficiency virus type 1 integrase; assay: Inhibitory concentration of compound against 3'-processing of HIV-1 integrase in experiment 1
[5] = biological target: T1, Human immunodeficiency virus type 1 integrase; assay: Inhibitory concentration of compound against strand transfer of HIV-1 integrase in experiment 2
[6] = biological target: T1, Human immunodeficiency virus type 1 integrase; assay: Inhibitory concentration of compound against strand transfer of HIV-1 integrase in experiment 1
[7] = biological target: T1, Human immunodeficiency virus type 1 integrase; assay: Inhibitory concentration of compound against disintegration (reversal of strand transfer)of HIV-1 integrase
Outline: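 Disintegration run under the integrase assay conditions (200 nM enzyme preincubated 30 min at 30 °C in MnCl2/MOPS buffer, then 1 h with substrate). Substrate was a Y-shaped branched oligonucleotide mimicking a strand transfer product, 32P-labelled at the 5′ end of its 15-mer. The core-truncated mutant IN50-212 was used as enzyme. The 30-mer product was resolved on a denaturing 20% gel. IC50 was taken from a percent-inhibition plot.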

[8] = biological target: T2, Human immunodeficiency virus type 2 integrase (Human immunodeficiency virus 2, UniProt P89582); assay: Inhibitory concentration of compound against strand transfer of HIV- integrase
T2 sequence (P89582 whole entry): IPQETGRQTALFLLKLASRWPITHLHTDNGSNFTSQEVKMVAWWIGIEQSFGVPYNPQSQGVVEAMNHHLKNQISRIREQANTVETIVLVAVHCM
Outline: (§2)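 Integrase (200 nM final) preincubated with inhibitor for 30 min at 30 °C in pH 7.2 MOPS/HEPES buffer with 7.5 mM MnCl2, 10% DMSO, BSA and 2-mercaptoethanol. Then 20 nM 5′-32P-labeled 21-mer U5 LTR duplex was added for 1 h. Quenched with formamide/EDTA dye and run on denaturing 20% PAGE. IC50 read from a plot of % inhibition against drug concentration.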

[9] = biological target: T2, Human immunodeficiency virus type 2 integrase; assay: Inhibitory concentration of compound against 3' processing of HIV-2 integrase; outline: as §2
[10] = biological target: T2, Human immunodeficiency virus type 2 integrase; assay: Inhibitory concentration of compound against 3'-processing of HIV-2 integrase
[11] = biological target: T2, Human immunodeficiency virus type 2 integrase
[12] = biological target: T2, Human immunodeficiency virus type 2 integrase; assay: Inhibitory concentration of compound against strand transfer of HIV-2 integrase; outline: as §2

T1 sequence (Q7ZJM1 whole entry): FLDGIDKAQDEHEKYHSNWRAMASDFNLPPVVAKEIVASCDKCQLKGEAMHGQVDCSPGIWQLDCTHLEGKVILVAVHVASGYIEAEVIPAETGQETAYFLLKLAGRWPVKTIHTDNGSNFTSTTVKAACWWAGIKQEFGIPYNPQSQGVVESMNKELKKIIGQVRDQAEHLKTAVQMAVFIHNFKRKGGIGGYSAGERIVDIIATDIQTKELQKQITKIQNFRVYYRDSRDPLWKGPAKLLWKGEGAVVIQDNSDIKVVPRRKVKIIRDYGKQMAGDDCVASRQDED

Row | SMILES | IC50 [3] [µM] | IC50 [4] [µM] | IC50 [5] [µM] | IC50 [6] [µM] | other results
1 | Cc1cc(Cc2cc(C)c(O)c(C(=O)O)c2)cc(C(=O)O)c1O |  |  |  |  | IC50 [1]: 68.5 µM; IC50 [2]: 61.8 µM
2 | Cc1cc(C(c2cc(C)c(O)c(C(=O)O)c2)c2cc(C)c(O)c(C(=O)O)c2)cc(C(=O)O)c1O | < 23.4 | 20.4 | < 23.4 | 16.7 | 
3 | Cc1cc(C(O)(c2cc(C)c(O)c(C(=O)O)c2)c2cc(C)c(O)c(C(=O)O)c2)cc(C(=O)O)c1O | 32.8 | 35.8 | 23 | 21.8 | 
4 | CCN(CC)c1ccc(Cc2ccc(N(C)C)c(Cl)c2)cc1 | 78.6 | 61.8 | 38.6 | 45.8 | 
5 | CCCCCc1cc2cc(O)cc(Oc3c(O)cc(O)c(C(=O)O)c3CCCCC)c2c(=O)o1 |  | 52.2 |  | 45.7 | IC50 [7]: 35 µM
6 | CC(=O)C1=C(NNC(=O)c2ccccn2)[C@@]2(C)C(=CC1=O)Oc1c(C(C)=O)c(O)c(C)c(O)c12 | 60.8 | 73 | 55 | 48.5 | IC50 [7]: 39 µM
7 | CCOC(=O)c1cnc(NCCCNc2ncc(C(=O)OCC)c(=O)[nH]2)[nH]c1=O | 11.6 | 12.8 | 7.9 | 16.7 | 
8 | O=[N+]([O-])c1cccc(/C=N/CCN2CCN(CC/N=C/c3cccc([N+](=O)[O-])c3O)C2c2cccc([N+](=O)[O-])c2O)c1O | 60.8 | 52.7 | 49.5 | 36.7 | 
9 | O=C(Nc1ccc(C(=O)O)c(O)c1)c1ccc(C(=O)Nc2ccc(O)c(C(=O)O)c2)cc1 | 25.2 | 23.6 | 20 | 16.3 | 
10 | O=C(NO)c1cc(O)c(O)c(O)c1 | 3.2 | 1.1 | 1.6 | 0.5 | IC50 [8]: 1600 nM; IC50 [9]: 1600 nM
11 | O=C(NC(Cc1ccc(O)c(O)c1)C(=O)OCc1ccccc1)c1ccc([N+](=O)[O-])cc1 (stereo not given) | 253 | 163 | 76.6 | 55.4 | 
12 | Cc1c2cc(O)c(=O)cc-2oc2cc(O)c(O)cc12 | 1.5 | 1.1 | 0.9 | 1.1 | IC50 [10]: 2300 nM; IC50 [11]: 1500 nM
13 | Nc1cc(C(=O)O)c(-c2cc(O)c(N)cc2C(=O)O)cc1O |  | 212 |  | 234 | 
14 | COC(=O)c1c(C)c2c(c(C)c1O)OC(=O)c1c(C)cc(O)c(C=O)c1O2 |  |  |  |  | IC50 [1]: 4.4 µM; IC50 [7]: 26 µM; IC50 [2]: 5.4 µM
15 | O=C(/C=C/c1ccc(O)c(O)c1)O[C@H]1[C@H](O)C[C@](O)(C(=O)O)C[C@H]1OC(=O)/C=C/c1ccc(O)c(O)c1 | 0.7 | 1.3 | 0.7 | 0.6 | IC50 [10]: 500 nM; IC50 [12]: 500 nM
16 | COc1cc(C)c2c(c1C)OC(=O)c1c(C)c(Cl)c(O)c(C=O)c1O2 | 2.7 | 2.2 | 2.7 | 1.6 | IC50 [7]: 12.8 µM
17 | O=C(O)c1ccccc1C(c1cc(Br)c(O)c(Br)c1)c1ccc(Br)c(O)c1Br (stereo not given) | 25.6 | 43.7 | 27.2 | 38.8 | 
18 | Cc1ncc(COP(=O)(O)O)c(C2NC(C(=O)O)CS2)c1O (stereo not given) | 75.1 | 91.7 | 31.7 | 93.4 | 

Row | SMILES | IC50 [3] [µM] | IC50 [4] [µM] | IC50 [5] [µM] | IC50 [6] [µM] | other results
19 | Cc1cc(O)c(C=O)c2c1C(=O)Oc1c(C)c(O)c(C(=O)O)c(C)c1O2 |  |  |  |  | IC50 [1]: 6.5 µM; IC50 [7]: 33.5 µM; IC50 [2]: 4.6 µM
20 | O=C(O)c1ccc(C(=O)O)c2c(C(=O)O)ccc(C(=O)O)c12 | 174 | 122 | 182 | 176 | 
21 | O=C1OC2C(O)COC2(O)C1(O)Cc1cc(O)c(O)c(Br)c1Br (stereo not given) | 28.7 | 64.7 | 24.3 | 50.2 | 
22 | O=C(O)c1cc(/N=N\c2ccccc2C(=O)O)ccc1O | 211 | 116 | 224 | 116 | 
23 | O=C(c1ccc(O)cc1O)C1C(c2ccc(O)cc2)OC(c2ccc(O)cc2)C1C(=O)c1ccc(O)cc1O (stereo not given) | 169 | 165 | 129 | 143 | 
24 | CCCCCc1cc(O)cc2c1Oc1cc(O)cc(C(=O)CCCC)c1C(=O)O2 | 42.2 | 59.9 | 28.1 | 39.2 | 
25 | O=C1C(O)=C(c2ccccc2)C12CSC1(CS2)C(=O)C(O)=C1c1ccccc1 (stereo not given) | 60 | 132 | 54.8 | 172 | 
26 | O=C(O)c1cnc2c(ccc3ncc(C(=O)O)c(O)c32)c1O | 6.1 | 7.6 | 6.1 | 9.8 | 
27 | O=C(/C=C/c1ccc(O)c(O)c1)O[C@@H]1C[C@](O)(C(=O)O)C[C@@H](O)[C@H]1O (single isomer, unassigned) [CHLOROGENIC ACID] | 58.2 | 87.8 | 31.3 | 45.8 | 
28 | CC(=O)C1=C(O)C=C2Oc3c(C(C)=O)c(O)c(C)c(O)c3[C@@]2(C)C1=O [(+)-USNIC ACID] |  |  |  |  | IC50 [1]: 124 µM; IC50 [7]: 133 µM; IC50 [2]: 126 µM
29 | COC(=O)c1c(C)cc(OC(=O)c2c(C)cc(O)c(C=O)c2O)c(C)c1O [ATRANORIN] | 62.4 | 61 | 44 | 36 | IC50 [7]: 128 µM
30 | C[C@@](O)(/C=C/[C@H]1CC=CC(=O)O1)[C@@H](C[C@@H](O)C=CC=C/C=C/CO)OP(=O)(O)O [FOSTRIECIN] | 118 | 41.3 | 52.7 | 12.8 | 
31 | Cc1cc(O)c(C=O)c2c1C(=O)Oc1c(COC(=O)/C=C/C(=O)O)c(O)c(C(=O)O)c(C)c1O2 [FUMARPROTOCETRARIC ACID] |  |  | 7.3 |  | IC50 [1]: 4.6 µM; IC50 [2]: 4.9 µM
32 | CCCCCC(=O)Cc1cc(O)cc2c1C(=O)Oc1cc(O)c(C(=O)O)c(CCCCC)c1O2 [PHYSODIC ACID] |  |  |  |  | IC50 [1]: 30.9 µM; IC50 [7]: 32.5 µM; IC50 [2]: 38.5 µM
33 | COc1cc(C(=O)O)c2c(c1C)OC(=O)c1c(C)cc(O)c(C=O)c1O2 [PSOROMIC ACID] | 15.1 | 17 | 12.3 | 5.3 | 
34 | Cc1cc(O)c(C=O)c2c1C(=O)Oc1c(CO)c(O)c3c(c1O2)C(O)OC3=O (stereo not given) [SLAZINIC ACID] | 16 | 19 | 6.2 | 12.6 | 
35 | COc1cc(C)c2c(c1C=O)Oc1c(c(C)c(O)c3c1C(O)OC3=O)OC2=O (stereo not given) [STICTIC ACID] | 2.9 | 4.4 | 1.9 | 2.6 | IC50 [7]: 11.7 µM
